The star is where a group is joined. Cbz = O=C(OCc1ccccc1)*; CH2F = FC*
Assays:
LNCaP cells [1] = details: previous data; cited from earlier work
RARβ = target: T1, RARβ (Homo sapiens, UniProt P10826); details: binding affinities of synthetic retinoids; cited from earlier work
T1 sequence (P10826 183-417 limits assumed): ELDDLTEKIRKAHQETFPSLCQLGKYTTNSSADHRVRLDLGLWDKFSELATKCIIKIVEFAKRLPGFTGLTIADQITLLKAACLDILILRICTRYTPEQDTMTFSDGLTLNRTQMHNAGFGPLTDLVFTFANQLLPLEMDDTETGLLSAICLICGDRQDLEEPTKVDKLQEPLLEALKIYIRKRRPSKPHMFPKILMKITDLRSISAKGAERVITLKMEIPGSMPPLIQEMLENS

LNCaP cells [2] = experiment: Cell cycle analysis; type: cell-based, human; details: 10^−6 M; for proportion of cells sub‐G0/G1: 48‐hour timepoint
Summary of the method: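 Serum-free adapted LNCaP cells treated with test compound over a time course to 48 h. Harvested cells stained with propidium iodide and analysed by flow cytometry. Phases were assigned by DNA content: 2n is G1, 4n is G2/M, and between 2n and 4n is S. Cells below 2n (sub-G1) were scored as apoptotic. Results are percentages of cells per phase.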

LNCaP cells [3] = experiment: TUNEL assay of apoptosis; type: cell-based, human; details: for proportion of apoptotic cells (TUNEL): 10^−6 M, 60 hours post‐treatment
Summary of the method: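 Serum-free adapted LNCaP cells (5 × 10^5 per 75 cm2 flask) were treated with 10−6 M test compound or vehicle over a time course. Z-VAD-FMK (50 μM) was added 1 h before compound where indicated. Adherent plus floating cells were cytospun and stained by TdT fluorescein in situ labelling. Positive cells were counted per 500 cells in five fields, on three slides per sample; results are % apoptotic cells.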

LNCaP cells [4] = experiment: Colony forming efficiency, LNCaP; type: cell-based, human; details: Figure 4A
Summary of the method: (§1)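 Serum-free adapted cells were trypsinized (0.25% trypsin in PBS, 5 min, 37°C) into single-cell suspensions; suspensions under 90% trypan-blue-viable were discarded. 1000 cells per 65-mm dish were grown 21 days at 37°C, 5% CO2, in RPMI 1640 plus ITS+1 with test compound, refreshed every 5 days. Colonies were fixed in 1% formaldehyde and stained with methylene blue. CFE = colonies/cells inoculated × 100.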

DU145 cells [5] = experiment: Colony forming efficiency, DU145; type: cell-based, human; details: DU145, Figure 4A
Summary of the method: as §1

RARγ = target: T2, RARγ (Homo sapiens, UniProt P13631); details: binding affinities of synthetic retinoids; cited from earlier work
T2 sequence (P13631 185-419 limits assumed): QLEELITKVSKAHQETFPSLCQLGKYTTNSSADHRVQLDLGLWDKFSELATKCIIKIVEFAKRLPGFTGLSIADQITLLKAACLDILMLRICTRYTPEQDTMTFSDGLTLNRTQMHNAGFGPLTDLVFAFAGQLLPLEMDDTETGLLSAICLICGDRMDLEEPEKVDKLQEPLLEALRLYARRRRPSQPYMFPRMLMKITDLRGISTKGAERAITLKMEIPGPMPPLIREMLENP

RARα = target: T3, RARα (Homo sapiens, UniProt P10276); details: binding affinities of synthetic retinoids; cited from earlier work
T3 sequence (P10276 183-417 limits assumed): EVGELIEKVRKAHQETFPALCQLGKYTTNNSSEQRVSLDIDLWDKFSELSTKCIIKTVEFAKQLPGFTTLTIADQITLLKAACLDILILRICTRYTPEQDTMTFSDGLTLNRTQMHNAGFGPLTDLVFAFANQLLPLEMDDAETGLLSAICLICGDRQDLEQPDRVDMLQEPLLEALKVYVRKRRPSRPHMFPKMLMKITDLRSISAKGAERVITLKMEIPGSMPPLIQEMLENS

PC‐3 cells [6] = experiment: Colony forming efficiency, PC‐3; type: cell-based, human; details: PC‐3, Figure 4A
Summary of the method: as §1

LNCaP cells [7] = experiment: Cell growth; type: cell-based, human
LNCaP cells [8] = experiment: Adipogenic differentiation; type: cell-based, human
RWPE‐1 cells = experiment: Metabolic activity; type: cell-based, human; details: non‐tumorigenic RWPE‐1 compared with PC cell lines
Summary of the method: (§2)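 Serum-free adapted LNCaP, PC-3, DU145 or RWPE-1 cells were seeded at 400 cells/well in RPMI-1640 plus ITS+1. Test compound was added at seeding and again at day 2 by medium change. Viability was read at day 5 as intracellular ATP by luminescence (ViaLight HS). Results are % viable cells relative to vehicle control; at least three experiments in triplicate, mean ± SD.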

caspase‐8 = experiment: Fluorometric caspase‐8 activity in LNCaP lysates; type: cell-based, human; details: 10^−6 M
Summary of the method: (§3)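 Serum-free adapted LNCaP cells were treated with 10−6 M test compound, with pan-caspase inhibitor and etoposide arms as indicated. Lysate was mixed with an equal volume of 20 mM HEPES pH 7.5, 10% glycerol, 2 mM DTT containing 50 μM substrate: DEVD-AFC (caspase-3), IETD-AFC (caspase-8) or LEHD-AFC (caspase-9). Background wells lacked lysate. Fluorescence was read at 400 nm excitation/508 nm emission, expressed as fold over control.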

PC‐3 cells [9] = experiment: Metabolic activity; type: cell-based, human; details: PC‐3, concentrations of 10^−6 M and above
Summary of the method: as §2

LNCaP cells [10] = experiment: Agarose gel electrophoresis of DNA; type: cell-based, human; details: time course
caspase‐3 = experiment: Fluorometric caspase‐3 activity in LNCaP lysates; type: cell-based, human; details: 10^−6 M
Summary of the method: as §3

DU145 cells [11] = experiment: Metabolic activity; type: cell-based, human; details: DU145, concentrations of 10^−6 M and above
Summary of the method: as §2

LNCaP cells [12] = experiment: Metabolic activity; type: cell-based, human; details: concentrations of 10^−6 M and above
Summary of the method: as §2

caspase‐9 = experiment: Fluorometric caspase‐9 activity in LNCaP lysates; type: cell-based, human; details: 10^−6 M
Summary of the method: as §3

DU145 cells [13] = experiment: Cell growth; type: cell-based, human
PC‐3 cells [14] = experiment: Cell growth; type: cell-based, human

Row | Compound | ED50 RARβ (RARβ) [nM] | proportion of apoptotic cells (TUNEL) (LNCaP cells [3]) | colony forming efficiency (CFE), antagonists (LNCaP cells [4]) | colony forming efficiency (CFE), antagonists (DU145 cells [5]) | ED50 RARγ (RARγ) | ED50 RARα (RARα) [nM] | colony forming efficiency (CFE), antagonists (PC‐3 cells [6]) | also measured
1 | CCc1ccc(C2=CC(C)(C)Sc3ccc(C#Cc4ccc(C(=O)O)cc4)cc32)cc1 [AGN194310, 4‐[[4‐(4‐Ethylphenyl)‐2,2‐dimethyl‐(2H)‐thiochromen‐6‐yl]‐ethynyl]‐benzoic acid] | 5 | 35% | diminished the CFE | diminished the CFE | 2 nM | 4.3 | diminished the CFE | colony formation (LNCaP cells [1]): inhibited colony formation; proportion of cells in G1 phase (LNCaP cells [2]): gradually increased; proportion of cells in S‐phase (LNCaP cells [2]): fall; proportion of cells sub‐G0/G1 (LNCaP cells [2]): ~60%
2 | CC1(C)CCC(C)(C)c2c1cc(C(=O)Nc1cc(F)c(C(=O)O)c(F)c1)c(O)c2Cl [AGN195183, 4‐(4‐Chloro‐3‐hydroxy‐5,5,8,8‐tetramethyl‐5,6,7,8‐tetrahydronaphthalene‐2‐carboxamido)‐2,6‐difluorobenzoic acid] | >5000 | – | – | – | >5000 nM | 20.1 | – | –
3 | CCOc1c(Br)cc(C(=O)Nc2ccc(C(=O)O)cc2)cc1C(=O)c1ccc(C)cc1 [AGN196996, 4‐(3‐Bromo‐4‐ethoxy‐5‐(4‐methylbenzoyl)benzamido)benzoic acid] | 4036 | little evidence of induction of apoptosis | neither ATRA, nor the RARα‐selective antagonist AGN196996 (Figure 1, S1C, S1F and Table 1) proved as effective AGN205728 or AGN194310 | neither ATRA, nor the RARα‐selective antagonist AGN196996 (Figure 1, S1C, S1F and Table 1) proved as effective AGN205728 or AGN194310 | >10 000 nM | 3.9 | neither ATRA, nor the RARα‐selective antagonist AGN196996 (Figure 1, S1C, S1F and Table 1) proved as effective AGN205728 or AGN194310 | effect of co‐treatment on AGN195183‐mediated growth inhibition (LNCaP cells [7]; 4 days, AGN196996 10^−8 M with AGN195183 10^−8 M): abolished AGN195183‐mediated growth inhibition; effect of co‐treatment with ATRA on proliferation (LNCaP cells [7]; 4 days, AGN196996 10^−8 M with ATRA 10^−8 M): promoted proliferation of LNCaP cells
4 | CC1(C)CCC(C)(C)c2cc(/C(=N\O)c3cc4cc(C(=O)O)ccc4[nH]3)ccc21 [AGN205327, 2‐[(E)‐N‐Hydroxy‐C‐(5,5,8,8‐tetramethyl‐6,7‐dihydronaphthalen‐2‐yl)carbonimidoyl]‐1H‐indole‐5‐carboxylic acid] | 734 | – | – | – | 32 nM | 3766.0 | – | effect on ciglitazone‐induced adipogenesis (LNCaP cells [8]; AGN205327 added later than 48 hours post‐induction): failed to have any effect; inhibition of ciglitazone‐induced adipogenic differentiation (LNCaP cells [8]; ciglitazone (10^−7 M), AGN205327 10^−7 M given between 48 hours pre‐ and post‐addition of ciglitazone): ≤ 70%
5 | Cc1ccc(C2=CCC(C)(C)c3cc(C(/C=C/c4ccc(C(=O)O)cc4)=N/O)ccc32)cc1 [AGN205728, 4‐[(E,3E)‐3‐[8,8‐Dimethyl‐5‐(4‐methylphenyl)‐7H‐naphthalen‐2‐yl]‐3‐hydroxyiminoprop‐1‐enyl]benzoic acid] | 4248 | 40% | diminished the CFE | diminished the CFE | 3 nM | 2400.0 | diminished the CFE | response of metabolic activity (RWPE‐1 cells): significantly diminished response; activation of caspase‐8 (caspase‐8): failed to activate; metabolic activity (PC‐3 cells [9]): abolishing metabolic activity; DNA fragmentation pattern (LNCaP cells [10]): discrete laddering pattern that is typical of cells undergoing apoptosis; activation of caspase‐3 (caspase‐3): failed to activate; proportion of cells in G1 phase (LNCaP cells [2]): gradually increased; proportion of cells in S‐phase (LNCaP cells [2]): fall; proportion of cells sub‐G0/G1 (LNCaP cells [2]): ~40%; metabolic activity (DU145 cells [11]): abolishing metabolic activity; metabolic activity (LNCaP cells [12]): abolishing metabolic activity; activation of caspase‐9 (caspase‐9): failed to activate
6 | CC1=C(/C=C/C(C)=C/C=C/C(C)=C/C(=O)O)C(C)(C)CCC1 [ATRA, All‐trans‐retinoic acid] | – | – | – | – | – | – | – | effect on cell growth (DU145 cells [13]; DU145, 10^−8 M and above): progressively diminished cell growth; increase in cell numbers (DU145 cells [13]; DU145, 5 days, 10^−11‐10^−9 M): up to 1.5 fold; effect on cell growth (PC‐3 cells [14]; PC‐3, 10^−8 M and above): progressively diminished cell growth; increase in cell numbers (PC‐3 cells [14]; PC‐3, 5 days, 10^−11‐10^−9 M): up to 1.5 fold; effect on cell growth (LNCaP cells [7]; 10^−8 M and above): progressively diminished cell growth; increase in cell numbers (LNCaP cells [7]; 5 days, 10^−11‐10^−9 M): up to 1.5 fold
7 | O=C(Nc1ccccc1)c1cc([N+](=O)[O-])ccc1Cl [GW9662] | – | – | – | – | – | – | – | inhibition of accumulation of lipid droplets (LNCaP cells [8]; differentiation medium, day 14, AGN205327 10^−7 M, GW9662 10^−5 M): of a similar order
8 | Cbz-Val-Ala-Asp-CH2F [reference compound] | – | – | – | – | – | – | – | effect of pre‐treatment on AGN205728‐induced apoptosis (TUNEL) (LNCaP cells [3]; Z‐VAD‐FMK 5 × 10^−5 M, AGN205728 10^−6 M): failed to diminish induction of apoptosis by AGN205728
